Measurements reported in ChEMBL document CHEMBL1149183, “Novel benzo[1,4]diazepin-2-one derivatives as endothelin receptor antagonists” (J Med Chem, 2004).

Assays:
Endothelin receptor [1] = molecular target: T1, Endothelin receptor (Rattus norvegicus, UniProt P26684+P21451); assay: Inhibitory potency at native endothelin A and endothelin B receptors by inhibiting endothelin-1 contractions of rat aortic rings; type: functional
T1 sequence (P26684 whole entry): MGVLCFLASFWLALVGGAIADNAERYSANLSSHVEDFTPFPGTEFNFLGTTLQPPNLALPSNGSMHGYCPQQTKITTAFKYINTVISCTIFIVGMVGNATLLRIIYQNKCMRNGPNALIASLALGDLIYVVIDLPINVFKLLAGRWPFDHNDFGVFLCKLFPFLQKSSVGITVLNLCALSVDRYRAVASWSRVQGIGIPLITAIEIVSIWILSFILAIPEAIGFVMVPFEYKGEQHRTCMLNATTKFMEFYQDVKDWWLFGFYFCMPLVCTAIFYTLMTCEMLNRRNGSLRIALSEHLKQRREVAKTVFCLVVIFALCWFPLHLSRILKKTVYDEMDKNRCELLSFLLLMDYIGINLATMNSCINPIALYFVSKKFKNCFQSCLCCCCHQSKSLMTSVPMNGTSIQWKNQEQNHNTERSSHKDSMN
T1 sequence (P21451 whole entry): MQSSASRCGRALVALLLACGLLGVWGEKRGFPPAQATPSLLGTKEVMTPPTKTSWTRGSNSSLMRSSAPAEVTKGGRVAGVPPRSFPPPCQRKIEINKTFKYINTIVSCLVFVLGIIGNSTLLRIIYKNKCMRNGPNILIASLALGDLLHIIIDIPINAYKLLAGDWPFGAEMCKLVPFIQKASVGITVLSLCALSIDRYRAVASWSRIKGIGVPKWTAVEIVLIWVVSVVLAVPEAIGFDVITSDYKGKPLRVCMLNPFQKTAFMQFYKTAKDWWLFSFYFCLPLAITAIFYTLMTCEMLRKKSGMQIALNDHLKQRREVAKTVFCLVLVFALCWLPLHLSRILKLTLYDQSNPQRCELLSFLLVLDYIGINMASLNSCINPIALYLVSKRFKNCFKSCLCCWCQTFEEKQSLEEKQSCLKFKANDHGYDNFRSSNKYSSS

[2] = molecular target: T2, Endothelin receptor type B (Homo sapiens, UniProt P24530); assay: Antagonist activity towards human recombinant Endothelin B receptor expressed in chinese hamster ovary (CHO) cells determined using [125I]ET1 as radioligand; type: functional, cell-based
T2 sequence (P24530 whole entry): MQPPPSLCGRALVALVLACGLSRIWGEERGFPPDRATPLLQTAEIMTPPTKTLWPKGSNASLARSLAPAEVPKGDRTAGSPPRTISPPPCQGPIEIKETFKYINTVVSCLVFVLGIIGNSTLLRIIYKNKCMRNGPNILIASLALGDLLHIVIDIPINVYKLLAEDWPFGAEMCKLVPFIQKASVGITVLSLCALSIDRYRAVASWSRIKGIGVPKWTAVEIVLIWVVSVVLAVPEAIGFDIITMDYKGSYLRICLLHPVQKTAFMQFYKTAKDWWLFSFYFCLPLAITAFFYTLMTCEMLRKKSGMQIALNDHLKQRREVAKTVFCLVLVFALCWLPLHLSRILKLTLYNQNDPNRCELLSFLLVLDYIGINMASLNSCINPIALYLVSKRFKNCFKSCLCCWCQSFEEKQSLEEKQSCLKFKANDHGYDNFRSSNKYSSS

Endothelin-1 receptor = molecular target: T3, Endothelin-1 receptor (Homo sapiens, UniProt P25101); assay: Antagonist activity towards human recombinant Endothelin A receptor expressed in chinese hamster ovary (CHO) cells determined using [125I]ET1 as radioligand; type: functional, cell-based
T3 sequence (P25101 whole entry): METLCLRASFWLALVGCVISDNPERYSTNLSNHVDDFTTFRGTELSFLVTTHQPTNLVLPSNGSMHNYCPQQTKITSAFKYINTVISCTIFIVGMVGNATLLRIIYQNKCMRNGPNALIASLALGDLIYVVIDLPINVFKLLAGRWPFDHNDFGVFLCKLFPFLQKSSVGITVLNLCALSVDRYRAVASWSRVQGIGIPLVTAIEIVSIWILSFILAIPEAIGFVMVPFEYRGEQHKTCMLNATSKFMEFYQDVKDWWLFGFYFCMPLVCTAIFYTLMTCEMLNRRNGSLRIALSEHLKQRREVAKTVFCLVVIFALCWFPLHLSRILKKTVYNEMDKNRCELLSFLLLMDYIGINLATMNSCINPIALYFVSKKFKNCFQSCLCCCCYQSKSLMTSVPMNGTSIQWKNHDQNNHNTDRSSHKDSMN

Endothelin receptor [3] = molecular target: T1, Endothelin receptor; assay: Inhibitory potency at native endothelin A and B receptors by inhibiting sarafotoxin Sf6 contractions of rat tracheal rings; type: functional
Rattus norvegicus [4] = organism: Rattus norvegicus; assay: Duration of action of compound for reducing the blood pressure of rats was determined; type: functional
Procedure, shortened: (§1)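 Single oral dose of 30 mg/kg suspended in 10% arabic gum to hypertensive Dahl salt-sensitive rats carrying telemetry for arterial pressure and heart rate; area between pre- and post-treatment pressure curves calculated; fall in mean arterial pressure and duration of action also taken from recordings.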

Rattus norvegicus [5] = assay: In vivo area between curve (ABC) as calculated from the blood pressure recordings before and after administration of 30 mg/kg to hypertensive Dahl salt sensitive rats; number of rats=12; type: functional; procedure, shortened: as §1
Rattus norvegicus [6] = organism: Rattus norvegicus; assay: Maximum effect on reduction of mean arterial blood pressure was determined in rats; type: functional; procedure, shortened: as §1
Cytochrome P450 2C9 = Cytochrome P450 2C9 (Homo sapiens, UniProt P11712); assay: Inhibition of human cytochrome P450 2C9; type: ADME
Chain of Cytochrome P450 2C9 (P11712 whole entry, canonical isoform): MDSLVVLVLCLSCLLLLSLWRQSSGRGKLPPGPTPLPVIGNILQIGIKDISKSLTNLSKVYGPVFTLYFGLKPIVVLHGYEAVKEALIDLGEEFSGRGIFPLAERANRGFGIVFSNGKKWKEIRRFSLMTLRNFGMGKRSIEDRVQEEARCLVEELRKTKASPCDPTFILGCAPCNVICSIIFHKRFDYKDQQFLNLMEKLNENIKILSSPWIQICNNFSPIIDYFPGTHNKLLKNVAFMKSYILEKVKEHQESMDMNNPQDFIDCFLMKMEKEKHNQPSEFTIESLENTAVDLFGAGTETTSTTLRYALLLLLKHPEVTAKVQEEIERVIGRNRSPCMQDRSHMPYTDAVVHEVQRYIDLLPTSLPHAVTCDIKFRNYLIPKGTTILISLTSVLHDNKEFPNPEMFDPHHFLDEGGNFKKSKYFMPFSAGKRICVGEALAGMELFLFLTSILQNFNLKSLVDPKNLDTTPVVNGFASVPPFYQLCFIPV
Procedure, shortened: (§2)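 Human liver microsomes with isoform marker reactions near substrate Km: diclofenac 4'-hydroxylation (2C9), dextromethorphan […] (2D6), midazolam 1'-hydroxylation (3A4); metabolite formation by LC-MS/MS; IC50 reported.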

Cytochrome P450 3A4 = Cytochrome P450 3A4 (Homo sapiens, UniProt P08684); assay: Inhibition of human cytochrome P450 3A4; type: ADME; procedure, shortened: as §2
Chain of Cytochrome P450 3A4 (P08684 whole entry): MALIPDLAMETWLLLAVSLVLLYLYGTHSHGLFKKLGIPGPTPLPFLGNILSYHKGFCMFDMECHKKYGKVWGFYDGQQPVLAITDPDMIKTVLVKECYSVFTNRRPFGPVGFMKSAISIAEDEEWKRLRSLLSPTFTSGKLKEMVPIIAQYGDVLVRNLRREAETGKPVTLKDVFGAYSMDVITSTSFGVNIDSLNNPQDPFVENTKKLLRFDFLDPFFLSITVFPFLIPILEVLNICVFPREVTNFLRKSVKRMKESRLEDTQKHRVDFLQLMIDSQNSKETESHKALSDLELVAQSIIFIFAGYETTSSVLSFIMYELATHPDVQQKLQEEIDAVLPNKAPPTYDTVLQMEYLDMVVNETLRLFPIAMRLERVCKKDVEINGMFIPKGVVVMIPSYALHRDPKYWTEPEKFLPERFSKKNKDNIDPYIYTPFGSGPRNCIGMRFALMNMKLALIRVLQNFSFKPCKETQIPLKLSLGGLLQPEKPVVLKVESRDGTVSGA

Cytochrome P450 2D6 = Cytochrome P450 2D6 (Homo sapiens, UniProt P10635); assay: Inhibition of human cytochrome P450 2D6; type: ADME; procedure, shortened: as §2
Chain of Cytochrome P450 2D6 (P10635 whole entry): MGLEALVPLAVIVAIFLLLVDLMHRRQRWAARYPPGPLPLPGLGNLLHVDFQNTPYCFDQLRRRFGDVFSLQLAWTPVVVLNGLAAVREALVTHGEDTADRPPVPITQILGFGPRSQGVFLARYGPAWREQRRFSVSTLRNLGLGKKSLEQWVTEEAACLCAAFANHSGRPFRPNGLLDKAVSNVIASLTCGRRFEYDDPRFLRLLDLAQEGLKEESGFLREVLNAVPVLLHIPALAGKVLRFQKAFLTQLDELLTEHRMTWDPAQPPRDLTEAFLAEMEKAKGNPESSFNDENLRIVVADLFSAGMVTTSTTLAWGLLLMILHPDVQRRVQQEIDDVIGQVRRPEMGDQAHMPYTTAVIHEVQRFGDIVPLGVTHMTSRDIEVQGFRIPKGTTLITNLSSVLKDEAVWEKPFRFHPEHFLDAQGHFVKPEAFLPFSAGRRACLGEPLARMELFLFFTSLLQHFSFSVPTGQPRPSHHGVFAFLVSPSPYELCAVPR

Rattus norvegicus [7] = assay: In vivo area between curve (ABC) as calculated from the blood pressure recordings before and after administration of 30 mg/kg to hypertensive Dahl salt sensitive rats; number of rats=10; type: functional; procedure, shortened: as §1
[8] = Log D value was evaluated; type: physicochemical; conditions: octanol/water, pH 7.4; read-out: Log D7.4
Procedure, shortened: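 Shake-flask partition, n-octanol versus aqueous phase buffered to pH 7.4 (67 mM KH2PO4/67 mM Na2HPO4), volume ratio 1:9; both phases assayed by HPLC.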

Rattus norvegicus [9] = assay: In vivo area between curve (ABC) as calculated from the blood pressure recordings before and after administration of 30 mg/kg to hypertensive Dahl salt sensitive rats; number of rats=6; type: functional; procedure, shortened: as §1
Rattus norvegicus [10] = assay: In vivo area between curve (ABC) as calculated from the blood pressure recordings before and after administration of 30 mg/kg to hypertensive Dahl salt sensitive rats; number of rats=14; type: functional; procedure, shortened: as §1

SMILES | pA2 (Endothelin receptor [1]) | IC50 [2] [nM] | IC50 (Endothelin-1 receptor) [nM] | pA2 (Endothelin receptor [3]) | Duration of action (Rattus norvegicus [4]) [h] | ABC (Rattus norvegicus [5]) [mmHg·h] | Max effect (Rattus norvegicus [6]) [mmHg] | IC50 (Cytochrome P450 2C9) [nM] | IC50 (Cytochrome P450 3A4) [nM] | IC50 (Cytochrome P450 2D6) [nM] | ABC (Rattus norvegicus [7]) [mmHg·h] | logD [8] | ABC (Rattus norvegicus [9]) [mmHg·h] | ABC (Rattus norvegicus [10]) [mmHg·h]
Cc1cc(C)nc(O[C@H](C(=O)O)[C@@]2(c3ccccc3)NCC(=O)N(Cc3ccc(F)cc3)c3ccccc32)n1 (racemic) | 7.46 | 49.7 | 5.9 |  |  |  |  |  |  |  |  |  |  | 
COc1ccc(CN2C(=O)CN[C@](c3cccc(C)c3)([C@H](Oc3nc(C)cc(C)n3)C(=O)O)c3ccccc32)cc1 (racemic) | 6.32 | 50.7 | 6.3 |  |  |  |  |  |  |  |  |  |  | 
Cc1cc(C)nc(O[C@H](C(=O)O)[C@@]2(c3cccc(-c4ccccc4)c3)NCC(=O)N(Cc3c(Cl)cccc3Cl)c3ccccc32)n1 (racemic) | 8.98 | 25 | 16.9 | 7.37 | 18 | 200 | -15 |  |  |  |  |  |  | 
Cc1cc(C)nc(O[C@H](C(=O)O)[C@@]2(c3ccccc3)NCC(=O)N(CCO)c3ccccc32)n1 (racemic) | 6.79 | 108 | 6.9 |  |  |  |  |  |  |  |  |  |  | 
Cc1cc(C)nc(O[C@H](C(=O)O)[C@@]2(c3ccccc3)NCC(=O)N(Cc3c(F)cccc3F)c3ccccc32)n1 (racemic) | 7.83 | 17.7 | 1.1 |  |  |  |  |  |  |  |  |  |  | 
Cc1cc(C)nc(O[C@H](C(=O)O)[C@@]2(c3ccccc3)NCC(=O)N(Cc3c(F)cc(F)cc3F)c3ccccc32)n1 (racemic) | 8.18 | 83.6 | 2.5 | 6.18 | 54 |  | -21 | > 50000 | 41000 | > 50000 | 674 | 0.4 |  | 
Cc1cc(C)nc(O[C@H](C(=O)O)[C@@]2(c3ccccc3)NCC(=O)N(Cc3c(Cl)cccc3Cl)c3ccccc32)n1 (racemic) | 8.55 | 6.6 | 1.8 |  |  |  |  |  |  |  |  |  |  | 
CCCCc1cccc([C@]2([C@H](Oc3nc(C)cc(C)n3)C(=O)O)NCC(=O)N(Cc3c(F)cccc3Cl)c3ccccc32)c1 (racemic) | 8.72 | 7.1 | 7.6 | 7.88 | 36 | 409 | -23 |  |  |  |  |  |  | 
CCCCc1cccc([C@]2([C@H](Oc3nc(C)cc(C)n3)C(=O)O)NCC(=O)N(Cc3c(F)cc(F)cc3F)c3ccccc32)c1 (racemic) | 8.36 | 33.2 | 13.9 | 7.72 | 18 |  | -13 | 15000 | 5000 | > 50000 |  | 2.3 | 214 | 
Cc1cc(C)nc(O[C@H](C(=O)O)[C@@]2(c3ccccc3)NCC(=O)N(C)c3ccccc32)n1 (racemic) |  | 184 | 12.3 |  |  |  |  | > 50000 | > 50000 | > 50000 |  | -2 |  | 
Cc1cc(C)nc(O[C@H](C(=O)O)[C@@]2(c3ccccc3)NCC(=O)N(Cc3c(F)c(F)c(F)c(F)c3F)c3ccccc32)n1 (racemic) | 7.87 | 28.8 | 6.8 |  |  |  |  |  |  |  |  |  |  | 
Cc1cc(C)c(CN2C(=O)CN[C@](c3ccccc3)([C@H](Oc3nc(C)cc(C)n3)C(=O)O)c3ccccc32)c(C)c1 (racemic) | 8.1 | 15.5 | 6.7 |  |  |  |  |  |  |  |  |  |  | 
CCCCc1cccc([C@]2([C@H](Oc3nc(C)cc(C)n3)C(=O)O)NCC(=O)N(Cc3ccc(OC)cc3)c3ccccc32)c1 (racemic) | 7.69 | 36.5 | 7.9 |  |  |  |  |  |  |  |  |  |  | 
Cc1cc(C)nc(O[C@H](C(=O)O)[C@@]2(c3ccccc3)NCC(=O)N(Cc3ccc(F)c(F)c3F)c3ccccc32)n1 (racemic) | 7.93 | 49.7 | 6.5 |  |  |  |  |  |  |  |  |  |  | 
CCCCCCN1C(=O)CN[C@](c2ccccc2)([C@H](Oc2nc(C)cc(C)n2)C(=O)O)c2ccccc21 (racemic) | 6.71 | 39.9 | 23.7 |  |  |  |  |  |  |  |  |  |  | 
Cc1cc(C)nc(O[C@H](C(=O)O)[C@@]2(c3ccccc3)NCC(=O)N(Cc3nn[nH]n3)c3ccccc32)n1 (racemic) | 6.99 | 65.6 | 6.6 |  |  |  |  |  |  |  |  |  |  | 
CCCCc1cccc([C@]2([C@H](Oc3nc(C)cc(C)n3)C(=O)O)NCC(=O)N(Cc3c(C)cc(C)cc3C)c3ccccc32)c1 (racemic) | 7.83 | 13.6 | 18.3 | 7.44 | 24 | 285 | -21 |  |  |  |  |  |  | 
Cc1cc(C)cc(O[C@H](C(=O)O)[C@@]2(c3ccccc3)NCC(=O)N(Cc3c(F)cc(F)cc3F)c3ccccc32)c1 (racemic) | 8.27 | 565 | 17.2 | 7.02 | 32 |  | -28 | 15000 | 14000 | > 50000 |  | 2.1 |  | 483
Cc1cc(C)cc(O[C@H](C(=O)O)[C@@]2(c3ccccc3)NCC(=O)N(Cc3c(F)cccc3Cl)c3ccccc32)c1 (racemic) | 6.59 | 184 | 18.9 | 6.89 | 30 | 267 | -13 |  |  |  |  |  |  | 
CCc1cccc([C@]2([C@H](Oc3nc(C)cc(C)n3)C(=O)O)NCC(=O)N(Cc3ccc(OC)cc3)c3ccccc32)c1 (racemic) | 7.55 | 68 | 3.1 |  |  |  |  |  |  |  |  |  |  | 
COC(c1ccccc1)(c1ccccc1)[C@H](Oc1nc(C)cc(C)n1)C(=O)O (racemic) [AMBRISENTAN] | 7.09 |  | 21.7 | 5.63 | 32 |  | -17 |  |  |  |  |  | 409 | 
